Data taken from PubChem BioAssay.
Records with an inconclusive call do not appear.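 How the source made its calls, unless noted: active means viability at or below 27.92% in each of two runs, the all-compound median minus 4 SD; inconclusive means no clear call, values can overlap the other calls; inactive means the rest.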

How the values were obtained:
[1] = S. cerevisiae growth inhibition in permissive medium (OD615), pilot counter-assay for S. cerevisiae lifespan shortening project, permissive growth control (AID 705;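 active means growth inhibition above 25% in both replicates, a cutoff set 3 SD above the mean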); conditions: OD615, 24 h, at 10 µM, hits give high values
Summary of the method: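 System: Engineered DeaD yeast | Buffer or medium: SC raffinose/galactose permissive medium | Incubation: Cells pre-grown 4 h, then 24 h compound exposure, 30 °C humidified | Measured by: Absorbance (optical density) at 615 nm | Read-out: Reduction in yeast growth (OD615)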

[2] = S. cerevisiae growth inhibition in restrictive medium, OD615, pilot screen, restrictive growth control, yeast lifespan reduction project (AID 706;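 active means growth inhibition above a set limit, 3 SD over mean compound inhibition, in both replicates, cut at about 43% in these data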;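 further: modified DeaD lifespan yeast strain shifted to restrictive glucose medium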); conditions: OD615, 48 h, at 10 µM, hits give high values
Summary of the method: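 Material: modified S. cerevisiae; Medium: glucose-based CSMM-D restrictive medium; Compound dosing: one concentration, 10 µM final, 0.25% DMSO; Incubation: 48 h compound exposure at 30 °C; Measured by: OD615.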

[3] = doxorubicin toxicity protection in MRP-1 cells – H69AR cells, CellTiter-Glo, duplicate, MRP-1 activator project, pilot screen (AID 807;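 active means viability increase at or above a cutoff of the median across tested compounds plus 3 SD, cut at about 8.5% in these data, passing the limit was not always enough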;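 further: compound pretreatment 18-22 h then 72 h combined with doxorubicin; 0% = doxorubicin alone and 100% = vehicle without doxorubicin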); conditions: H69AR viability with doxorubicin, CellTiter-Glo luminescence; at 10 µM; hits give high values
[4] = viability of HCT116 without oncogenic beta-catenin – human colon tumor cells, pilot screen (AID 823;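 active means cell viability at or below a set limit in both duplicate runs, the limit being the all-compound median minus 4 SD, cut at about 23% in these data, passing the limit was not always enough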;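 further: 0% = wells killed by 20 µM Hyamine and 100% = untreated DMSO cell wells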); conditions: HCT116 beta-catenin knockout viability, CellTiter-Glo, 60 h; at 10 µM; hits give low values
[5] = viability of PTEN-null HCT116 cells – cell-based, HCT116 clonal line, CellTiter-Glo, pilot screen (AID 824); conditions: HCT116 PTEN-deleted viability, 60 h, at 10 µM, hits give low values;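 further: 0% = 20 µM Hyamine control and 100% = vehicle cell control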
[6] = RAM pathway blockade in budding yeast – dse1pr::URA3 reporter, 5-FOA selection, pilot screen (AID 869;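 active means inhibition over a set limit, the all-compound mean plus 3 SD, in both replicate runs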;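 further: 0% = DMSO wells with no growth and 100% = 10 µM 1-NA-PP1 with full growth; RAM network block rescues cells from 5-FOA so hits raise OD615 growth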); conditions: S. cerevisiae dse1pr::URA3 5-FOA growth, OD615, 2 d; at 10 µM; hits give high values; strain carries analog-sensitive mutant Cbk1 kinase
[7] = RAM signaling pathway blockade in yeast – S. cerevisiae, Pdr1DBD-CYC8 efflux-inhibited sensitized strain, primary screen (AID 1298;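 active means RAM network inhibition above 8.4% in each of two replicates, 3 SD over the compound average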;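 further: 0% = DMSO untreated cells without growth and 100% = 10 µM 1-NA-PP1 full growth; higher means more yeast growth rescued from 5-FOA killing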); conditions: S. cerevisiae cbk1-as DSE1-URA3 strain, 5-FOA growth OD615, 2 d; at 50 µM; hits give high values

O=C(C1CC1)N1CCCN(C(=O)C2CC2)CC1
inactive: growth inhibition [1] 2.42% | growth inhibition [2] -1.38% | viability increase [3] -1.86% | viability [4] 98.8% | viability [5] 97.1% | inhibition [6] 2.03% | RAM network inhibition [7] 4.69%

CCOc1ccc(C(C)NC(=O)CCC(=O)O)cc1 (stereo unspecified)
inactive: growth inhibition [1] -4.12% | growth inhibition [2] -1.54% | viability increase [3] -1.24% | viability [4] 93.4% | viability [5] 89% | inhibition [6] 1.27% | RAM network inhibition [7] 0.68%

O=C(NCCN1CCCCCC1)C1CCC(CNS(=O)(=O)c2cccc3cccnc23)CC1 (stereo unspecified)
inactive: growth inhibition [1] -8.39% | growth inhibition [2] -3.45% | viability increase [3] -3.58% | viability [4] 90.7% | viability [5] 93.8% | inhibition [6] 1.59% | RAM network inhibition [7] 10%

Cn1c(=O)n(C)c2cc(S(=O)(=O)O)ccc21
inactive: growth inhibition [1] 5.19% | growth inhibition [2] 4.85% | viability increase [3] -1.08% | viability [4] 97% | viability [5] 95% | inhibition [6] 1.38% | RAM network inhibition [7] 0.76%

COc1cccc(CNC(=O)CCS(=O)(=O)c2cccc3nonc23)c1
inactive: growth inhibition [1] -13.5% | growth inhibition [2] -21.2% | viability increase [3] -3.04% | viability [4] 93.2% | viability [5] 91% | inhibition [6] 1.75% | RAM network inhibition [7] 0.46%

O=C(NCCN1CCOCC1)c1ccc(CS(=O)(=O)c2c(Cl)cccc2Cl)o1
inactive: growth inhibition [1] -0.145% | growth inhibition [2] 5.92% | viability increase [3] -0.81% | viability [4] 110% | viability [5] 105% | inhibition [6] 0.74% | RAM network inhibition [7] 0.87%

O=C(Nc1nnc(-c2ccc3c(c2)OCCO3)o1)c1ccc(Cc2ccccc2)cc1
inactive: growth inhibition [1] -7.6% | growth inhibition [2] 6.34% | viability increase [3] -4.05% | viability [4] 46.1% | viability [5] 40.9% | inhibition [6] 1.59% | RAM network inhibition [7] 4.3%

COc1ccccc1N1C(=O)C2CC=CC(C)C2C1=O (stereo unspecified)
inactive: growth inhibition [1] -0.615% | growth inhibition [2] 2.32% | viability increase [3] -0.91% | viability [4] 89.4% | viability [5] 94% | inhibition [6] 0.52% | RAM network inhibition [7] 2.25%

CCN1CCN(Cc2ccc(NC(=O)Nc3ccc(OC)cc3)cc2)CC1
inactive: growth inhibition [1] 5.68% | growth inhibition [2] 1.98% | viability increase [3] 0.19% | viability [4] 104% | viability [5] 108% | inhibition [6] 2.09% | RAM network inhibition [7] 1.09%

CCCCn1c(CCCNC(=O)CC)nc2ccccc21
inactive: growth inhibition [1] 0.535% | growth inhibition [2] -5.98% | viability increase [3] -4.51% | viability [4] 94.2% | viability [5] 85.8% | inhibition [6] 1.65% | RAM network inhibition [7] 4.06%

CCCC(=O)N1CCN(c2ccc(C(=O)c3ccc(OC)c(Br)c3)cc2F)CC1
inactive: growth inhibition [1] -14.6% | growth inhibition [2] -18.4% | viability increase [3] -1.74% | viability [4] 96.8% | viability [5] 93.7% | inhibition [6] 1.3% | RAM network inhibition [7] 4.76%

O=C(OCCNc1ncc(C(F)(F)F)cc1Cl)c1ccc(S(=O)(=O)N2CCOCC2)cc1
inactive: growth inhibition [1] -5% | growth inhibition [2] -18.4% | viability increase [3] -2.03% | viability [4] 88.8% | viability [5] 97.9% | inhibition [6] 1.17% | RAM network inhibition [7] 9.46%

CC1CCc2nn(CC(=O)NCc3ccco3)cc2C1 (stereo unspecified)
inactive: growth inhibition [1] 8.89% | growth inhibition [2] 2.02% | viability increase [3] -3.13% | viability [4] 92.7% | viability [5] 88.2% | inhibition [6] 2.08% | RAM network inhibition [7] 5.3%

Cn1c(=O)c2c(nc(SCc3cc4c(cc3Cl)OCO4)n2C)n(C)c1=O
inactive: growth inhibition [1] -5.9% | growth inhibition [2] -0.11% | viability increase [3] -0.21% | viability [4] 99.6% | viability [5] 100% | inhibition [6] 1.15% | RAM network inhibition [7] 5.36%

O=C(C1CCC(=O)N1Cc1cccnc1)N1CCN(c2ccc(F)cc2)CC1 (stereo unspecified)
inactive: growth inhibition [1] -0.085% | growth inhibition [2] -9.05% | viability increase [3] -2.73% | viability [4] 90.1% | viability [5] 88.4% | inhibition [6] 0.585% | RAM network inhibition [7] 5.89%

CCOc1ccc(N(CC(=O)Nc2ccc3c(c2)OCCO3)S(=O)(=O)c2c(C)noc2C)cc1
inactive: growth inhibition [1] -6.29% | growth inhibition [2] -0.165% | viability increase [3] -3.41% | viability [4] 81.6% | viability [5] 87% | inhibition [6] 3.58% | RAM network inhibition [7] 4.67%

COc1ccc(OC)c(NC(=O)c2nnn(CCc3ccccc3)c2N)c1
inactive: growth inhibition [1] -5.97% | growth inhibition [2] -3.14% | viability increase [3] -4.62% | viability [4] 88% | viability [5] 89.7% | inhibition [6] 1.85% | RAM network inhibition [7] 13.1%

CC1CCCC(NC(=O)c2ccc3c(c2)N(Cc2ccccc2)C(=O)CS3=O)C1C (stereo unspecified)
inactive: growth inhibition [1] 0.145% | growth inhibition [2] 4.42% | viability increase [3] -3.1% | viability [4] 70.8% | viability [5] 62.5% | inhibition [6] 0.69% | RAM network inhibition [7] 5.92%
